Columns and labels:
LNCaP [1] = assay: Antiproliferative activity against human LNCAP cells assessed as reduction in cell viability after 96 hrs by MTT assay; format: functional, cell-based
How it was run: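 LNCaP cells in RPMI-1640 with 10% FCS, penicillin/streptomycin, 37°C, 5% CO2; seeded 4000 cells/well, adhered overnight. Medium replaced with fresh medium carrying nine half-log concentrations up to 100 μM (DMSO 1:100) or DMSO control, triplicate, 96 h. MTT, formazan dissolved in acidified isopropanol, A540; viability vs DMSO; absolute IC50 by non-linear regression, mean of three independent experiments.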

PC-3 = assay: Antiproliferative activity against human PC3 cells assessed as reduction in cell viability after 96 hrs by MTT assay; format: functional, cell-based; settings: PC-3, 96 h
How it was run: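 PC3 cells grown in DMEM with 10% FCS, seeded at 4000 cells/well, adhered overnight, then medium replaced with medium containing nine concentrations from 0.1 to 100 μM (1:100 dilution of DMSO stocks) or DMSO control, in triplicate, for 96 h. MTT read-out: formazan dissolved in acidified isopropanol, absorbance at 540 nm; viability normalised to DMSO; IC50 from triplicate means.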

[2] = biological target: T1, Androgen receptor (Homo sapiens) (UniProt P10275); assay: Antagonist activity at androgen receptor in human LNCAP cells assessed as reduction in PSA expression after 24 hrs by qPCR analysis; format: cell-based
T1 sequence (whole entry): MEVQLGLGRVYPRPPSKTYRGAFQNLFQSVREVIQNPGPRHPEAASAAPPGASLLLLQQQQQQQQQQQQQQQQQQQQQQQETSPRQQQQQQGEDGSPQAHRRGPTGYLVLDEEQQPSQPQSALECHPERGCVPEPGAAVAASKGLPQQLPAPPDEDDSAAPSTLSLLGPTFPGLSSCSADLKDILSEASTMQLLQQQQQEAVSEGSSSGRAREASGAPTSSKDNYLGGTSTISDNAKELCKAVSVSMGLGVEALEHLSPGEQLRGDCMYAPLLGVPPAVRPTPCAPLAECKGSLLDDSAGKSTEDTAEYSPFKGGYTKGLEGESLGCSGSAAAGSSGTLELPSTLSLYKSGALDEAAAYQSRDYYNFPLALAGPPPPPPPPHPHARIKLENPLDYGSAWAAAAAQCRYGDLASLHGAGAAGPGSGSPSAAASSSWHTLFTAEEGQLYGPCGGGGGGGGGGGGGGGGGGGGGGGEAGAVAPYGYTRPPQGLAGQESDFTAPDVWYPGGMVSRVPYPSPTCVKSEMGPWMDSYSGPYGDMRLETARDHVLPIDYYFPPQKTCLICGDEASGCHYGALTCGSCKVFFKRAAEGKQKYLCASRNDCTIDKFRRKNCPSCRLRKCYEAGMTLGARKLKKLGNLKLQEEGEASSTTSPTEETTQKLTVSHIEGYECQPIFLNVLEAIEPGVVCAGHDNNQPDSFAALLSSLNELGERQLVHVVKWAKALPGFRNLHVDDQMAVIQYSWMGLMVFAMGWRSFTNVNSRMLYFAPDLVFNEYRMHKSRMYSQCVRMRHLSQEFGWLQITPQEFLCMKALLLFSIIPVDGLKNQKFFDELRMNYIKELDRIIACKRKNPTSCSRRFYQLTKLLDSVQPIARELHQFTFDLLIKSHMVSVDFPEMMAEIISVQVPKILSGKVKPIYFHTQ
How it was run: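 LNCaP cells seeded in 6-well plates in RPMI and allowed 24 h to adhere, then exposed to 5, 10, 50 and 100 μM for 24 h; untreated and DMSO (1:100) wells as negative controls. RNA extracted with TRI-reagent, reverse-transcribed, qPCR run in triplicate for PSA with AR, GAPDH, RPL19 and β-actin as housekeeping genes; relative expression by ΔΔCT.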

VCaP = assay: Antiproliferative activity against human VCaP cells assessed as reduction in cell viability after 96 hrs by MTS assay; format: functional, cell-based
How it was run: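 VCaP cells in DMEM with 10% FCS, exposed for 96 h in triplicate to nine concentrations from 0.1 to 100 μM or DMSO. Because adherence is poor, only half the medium was exchanged for medium carrying compound at a 1:50 dilution. Viability by MTS, absorbance at 490 nm after 1 and 2 h, normalised to DMSO; IC50 from triplicate means.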

LNCaP [3] = assay: Potency index, ratio of IC50 for enzalutamide to IC50 for test compound for antiproliferative activity against human LNCAP cells incubated for 96 hrs by MTT assay; format: functional
LNCaP [4] = assay: Potency index, ratio of IC50 for bicalutamide to IC50 for test compound for antiproliferative activity against human LNCAP cells incubated for 96 hrs by MTT assay; format: functional

Compound | IC50 (LNCaP [1]) [µM] | other results
CC(CSc1cc(C(F)(F)F)cc(C(F)(F)F)c1)C(=O)Nc1ccc([N+](=O)[O-])cc1C(F)(F)F (racemic) | 43.7 | –
CC(CSc1ccc(C(F)(F)F)cc1)C(=O)Nc1ccc([N+](=O)[O-])c(C(F)(F)F)c1 (racemic) | 4.41 | –
CC(CS(=O)(=O)c1cc(C(F)(F)F)cc(C(F)(F)F)c1)C(=O)Nc1ccc(C#N)cc1C(F)(F)F (racemic) | 9.56 | –
CC(CSc1cc(C(F)(F)F)cc(C(F)(F)F)c1)C(=O)Nc1ccc(C#N)cc1C(F)(F)F (racemic) | 4.57 | –
CC(CSc1ccc(C(F)(F)F)cc1)C(=O)Nc1ccc([N+](=O)[O-])cc1C(F)(F)F (racemic) | 54.3 | –
CC(CS(=O)(=O)c1ccc(C(F)(F)F)cc1)C(=O)Nc1ccc([N+](=O)[O-])c(C(F)(F)F)c1 (racemic) | 3.31 | –
CC(CSc1cccc(OC(F)(F)F)c1)C(=O)Nc1ccc(C#N)c(C(F)(F)F)c1 (racemic) | 115 | –
CC(CS(=O)(=O)c1ccc(F)cc1)C(=O)Nc1ccc([N+](=O)[O-])c(C(F)(F)F)c1 (racemic) | 2.67 | IC50 (PC-3): 112 µM; inhibition [2]: Dose-dependent effect; IC50 (VCaP): 8.21 µM
CC(CS(=O)(=O)c1cc(C(F)(F)F)cc(C(F)(F)F)c1)C(=O)Nc1ccc([N+](=O)[O-])cc1C(F)(F)F (racemic) | 3.08 | –
CC(CSc1cc(C(F)(F)F)cc(C(F)(F)F)c1)(Sc1cc(C(F)(F)F)cc(C(F)(F)F)c1)C(=O)Nc1ccc([N+](=O)[O-])cc1C(F)(F)F (racemic) | 0.43 | Ratio IC50 (LNCaP [3]): >3; IC50 (PC-3): 0.91 µM; Ratio IC50 (LNCaP [4]): >40; inhibition [2]: Dose-dependent effect; IC50 (VCaP): 0.18 µM
CC(CS(=O)(=O)c1ccc(F)cc1)C(=O)Nc1ccc([N+](=O)[O-])cc1C(F)(F)F (racemic) | 4.05 | –
CC(CS(=O)(=O)c1ccc(C(F)(F)F)cc1)C(=O)Nc1ccc(C#N)c(C(F)(F)F)c1 (racemic) | 58 | –
CC(CSc1ccc(C(F)(F)F)cc1)(Sc1ccc(C(F)(F)F)cc1)C(=O)Nc1ccc(C#N)c(C(F)(F)F)c1 (racemic) | 1.68 | IC50 (PC-3): 5.45 µM; inhibition [2]: Dose-dependent effect; IC50 (VCaP): 0.13 µM
CC(CSc1ccc(F)cc1)C(=O)Nc1ccc(C#N)c(C(F)(F)F)c1 (racemic) | 8.69 | –
CC(CS(=O)(=O)c1ccc(F)cc1)C(=O)Nc1ccc(C#N)c(C(F)(F)F)c1 (racemic) | 115 | –
CC(CS(=O)(=O)c1cc(C(F)(F)F)cc(C(F)(F)F)c1)C(=O)Nc1ccc(C#N)c(C(F)(F)F)c1 (racemic) | 6.16 | –
CC(CS(=O)(=O)c1ccc(C(F)(F)F)cc1)C(=O)Nc1ccc([N+](=O)[O-])cc1C(F)(F)F (racemic) | 26.3 | –
CC(CSc1ccc(F)cc1)C(=O)Nc1ccc([N+](=O)[O-])c(C(F)(F)F)c1 (racemic) | 27.2 | –
CC(CS(=O)(=O)c1cccc(OC(F)(F)F)c1)C(=O)Nc1ccc(C#N)c(C(F)(F)F)c1 (racemic) | 13.2 | –
CC(CS(=O)(=O)c1cc(C(F)(F)F)cc(C(F)(F)F)c1)C(=O)Nc1ccc([N+](=O)[O-])c(C(F)(F)F)c1 (racemic) | 12.2 | –
CC(CSc1ccc(F)cc1)C(=O)Nc1ccc([N+](=O)[O-])cc1C(F)(F)F (racemic) | 43.2 | –
CC(CS(=O)(=O)c1ccc(C(F)(F)F)cc1)C(=O)Nc1ccc(C#N)cc1C(F)(F)F (racemic) | 28.8 | –
C[C@](O)(CS(=O)(=O)c1ccc(F)cc1)C(=O)Nc1ccc(C#N)c(C(F)(F)F)c1 [(R)-BICALUTAMIDE] | 20.4 | IC50 (PC-3): 92.6 µM; IC50 (VCaP): 5.96 µM
CNC(=O)c1ccc(N2C(=S)N(c3ccc(C#N)c(C(F)(F)F)c3)C(=O)C2(C)C)cc1F [ENZALUTAMIDE] | 1.31 | IC50 (PC-3): 15.1 µM; IC50 (VCaP): 3.66 µM
